ChEMBL document CHEMBL1145894, “Anti-herpes simplex virus activity of substituted 1-hydroxyacridones” (J Med Chem, 2003)
Active and inactive are the calls of the source. The rule behind the calls is not given here.

What was measured:
Vero = test: In vitro cytotoxic concentration in vero cells.; format: functional; conditions: Chlorocebus sabaeus
Procedure, shortened: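 Vero cell replication was measured by sulforhodamine B dye binding after 2 days of continuous compound exposure. CC50 is the concentration giving 50% inhibition relative to untreated control, calculated by nonlinear regression with a sigmoidal fit to dose-response data.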

Human alphaherpesvirus 2 [1] = test: Inhibitory activity against HSV-2 in vero cells; format: functional, herpes simplex virus; conditions: Human alphaherpesvirus 2, Vero; read-out: ED50 (the source's name)
Procedure, shortened: (§1)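 Plaque-elimination assay. Cells were infected with 50–100 PFU of HSV-1 (KOS) or HSV-2 (186 or plaque-purified 186 stocks, 333, G) and adsorbed for 1 h, then overlaid with 0.5% FCS medium ± compound, in duplicate. After 2 days, wells were crystal-violet stained and plaques counted by eye; ED50 was taken from a sigmoidal nonlinear fit.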

Human alphaherpesvirus 1 [2] = test: Inhibitory activity against HSV-1 in vero cells; format: functional, herpes simplex virus; conditions: Human alphaherpesvirus 1, Vero; read-out: ED50 (the source's name); procedure, shortened: as §1
Human alphaherpesvirus 2 [3] = test: Inhibitory activity against HSV-2 in vero cells; NA= not active; format: functional, organism-based; conditions: herpes simplex virus; procedure, shortened: as §1
Human alphaherpesvirus 1 [4] = test: Inhibitory activity against HSV-1 in vero cells; NA= not active; format: functional, organism-based; conditions: herpes simplex virus; procedure, shortened: as §1
[5] = Therapeutic index (vero CC50/ED50) against HSV-1; conditions: herpes simplex virus, Vero cells; read-out: TI
Procedure, shortened: (§2)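 Selectivity (TI) was calculated as Vero CC50 (SRB assay, 2 days continuous treatment) divided by plaque-reduction ED50 against the given HSV strain in Vero cells, using 50–100 PFU inoculum and a 2-day incubation.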

[6] = Therapeutic index (vero CC50/ED50) against HSV-2; conditions: herpes simplex virus, Vero cells; read-out: TI; procedure, shortened: as §2
herpes simplex virus [7] = test: Anti-HSV activity against HSV-2 (186, c2) strain; format: functional; procedure, shortened: as §1
herpes simplex virus [8] = test: Anti-HSV activity against HSV-2 (G) strain; format: functional; procedure, shortened: as §1
[9] = Therapeutic index against HSV-2 (186, c4); conditions: herpes simplex virus; read-out: TI; procedure, shortened: as §2
[10] = Therapeutic index against HSV-1 (KOS); conditions: herpes simplex virus; read-out: TI; procedure, shortened: as §2
[11] = Therapeutic index against HSV-2 (G); conditions: herpes simplex virus; read-out: TI; procedure, shortened: as §2
[12] = Therapeutic index against HSV-2 (186, c2); conditions: herpes simplex virus; read-out: TI; procedure, shortened: as §2
herpes simplex virus [13] = test: Anti-HSV activity against HSV-2 (186, c4) strain; format: functional; procedure, shortened: as §1
herpes simplex virus [14] = test: Anti-HSV activity against HSV-1 (KOS) strain; format: functional; procedure, shortened: as §1
herpes simplex virus [15] = test: Anti-HSV activity against HSV-2 (333) strain; format: functional; procedure, shortened: as §1
herpes simplex virus [16] = test: Anti-HSV activity against HSV-2 (186) strain; format: functional; procedure, shortened: as §1
[17] = Therapeutic index against HSV-2 (333); conditions: herpes simplex virus; read-out: TI; procedure, shortened: as §2
[18] = Therapeutic index (vero CC50/ED50) against HSV-2; NA= not active; conditions: herpes simplex virus; procedure, shortened: as §2
Human alphaherpesvirus 1 [19] = test: Inhibitory activity against HSV-1 in vero cells; NA= not active at 100 uM; format: functional, organism-based; conditions: herpes simplex virus; procedure, shortened: as §1
Human alphaherpesvirus 2 [20] = test: Inhibitory activity against HSV-2 in vero cells; NA= not active, at 50 uM no toxicity; format: functional, organism-based; conditions: herpes simplex virus; procedure, shortened: as §1

SMILES	CC50 (Vero)	EC50 (Human alphaherpesvirus 2 [1])	EC50 (Human alphaherpesvirus 1 [2])	selectivity ratio [5]	also measured
COc1cc(O)c2c(=O)c3cccc(Cl)c3n(C)c2c1	> 100 µM	> 50 µM	> 100 µM	–	–
Cc1cc(O)c2c(=O)c3cccc(Cl)c3[nH]c2c1	13 µM	–	–	–	ED50 (Human alphaherpesvirus 2 [3]): inactive; ED50 (Human alphaherpesvirus 1 [4]): inactive
O=c1c2cc(Cl)ccc2[nH]c2cc(O)cc(O)c12	52 µM	15 µM	16 µM	3.5	selectivity ratio [6]: 3.5
COc1cc(O)c2c(O)c3cc(OC)ccc3nc2c1	> 50 µM	> 10 µM	–	–	–
Cn1c2cc(O)cc(O)c2c(=O)c2cccc(Cl)c21	50 µM	> 30 µM	> 50 µM	–	–
O=C(O)CP(=O)(O)O [FOSFONET]	3500 µM	–	240 µM	29	–
O=c1c2c(O)cc(O)cc2[nH]c2cccc(Cl)c12	70 µM	–	10 µM	7	–
Cc1cccc2c(O)c3c(O)cc(O)cc3nc12	32 µM	15 µM	8 µM	4	selectivity ratio [6]: 2.1
COc1cc(O)c2c(=O)c3cccc(Cl)c3[nH]c2c1	> 100 µM	–	> 50 µM	–	ED50 (Human alphaherpesvirus 2 [3]): inactive
COc1cccc2c(O)c3c(O)cc(O)cc3nc12	30 µM	0.6 µM	2.2 µM	13	ED50 (herpes simplex virus [7]): 0.6 µM; ED50 (herpes simplex virus [8]): 0.5 µM; selectivity ratio [9]: 25; selectivity ratio [10]: 14; selectivity ratio [11]: 60; selectivity ratio [12]: 50; ED50 (herpes simplex virus [13]): 1.2 µM; ED50 (herpes simplex virus [14]): 2.2 µM; ED50 (herpes simplex virus [15]): 0.7 µM; ED50 (herpes simplex virus [16]): 0.6 µM; selectivity ratio [6]: 50; selectivity ratio [17]: 43
Oc1cc(O)c2c(O)c3cc(O)ccc3nc2c1	40 µM	–	15 µM	2.7	–
O=c1c2cccc(Cl)c2[nH]c2cc(O)cc(O)c12	60 µM	> 30 µM	4 µM	13	TI [18]: Not Active
O=c1c2ccc(Cl)cc2[nH]c2cc(O)cc(O)c12	29 µM	–	10 µM	3	TI [18]: Not Active
Oc1cc(O)c2c(O)c3cc(Cl)cc(Cl)c3nc2c1	> 100 µM	20 µM	12 µM	> 5	selectivity ratio [6]: > 8.3
O=c1c2cccc(Cl)c2[nH]c2cc3ccccc3c(O)c12	> 100 µM	–	–	–	ED50 (Human alphaherpesvirus 1 [19]): inactive
COc1cc(O)c2c(O)c3cccnc3nc2c1	5.5 µM	–	–	–	ED50 (Human alphaherpesvirus 2 [20]): inactive
COc1cc(O)c2c(O)c3cccc(OC)c3nc2c1	> 50 µM	> 50 µM	–	–	–
O=c1c2ccccc2[nH]c2cc(O)cc(O)c12	68 µM	–	45 µM	1.5	–
COc1cc(O)c2c(O)c3cc(O)ccc3nc2c1	25 µM	< 10 µM	–	–	–
Cc1cccc2nc3cc(O)cc(O)c3c(O)c12	60 µM	–	44 µM	1.4	–
Nc1nc2c(ncn2COCCO)c(=O)[nH]1 [ACYCLOVIR]	> 400 µM	2.5 µM	0.5 µM	> 800	selectivity ratio [6]: > 160
